# Shown are actives, neighbours in structure and some others; about 4.1% of the full set was active somewhere.
# NF-kB expr up: activators of NF-kB expression in neurons, primary screen, cell-based, HTS | fold change at 12.5 µM | human neuronal cells, NF-kB reporter expression; active compounds read high | hit rate 1.6% among 190,000; in the data active = fold change above about 3.3
# STAT1 act: STAT1 signaling activators, primary screen, cell-based, HTS, luciferase reporter; NIH 3T3 STAT1-luciferase reporter, IFN-gamma, luminescence; 100% = IFN-gamma alone, no compound; activation (% of control), % at 5.5 µM; hit rate 2.6% among 200,000;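 active = activation above the screen-wide mean activation plus 3 SD, cut at about 130% in these data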;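 also: raw ratio to IFN-gamma control signal so 100% means no change and 0% no light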
# APP 5'UTR act: activators of APP 5'UTR luciferase reporter, primary screen, SH-SY5Y cells | SH-SY5Y APP 5'UTR luciferase reporter, luminescence; zero percent = DMSO vehicle wells | activation, % at 2 µM | hit rate 1% among 190,000;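 active = activation above a set limit, based on mean plus 3 SD of controls, cut at about 140% in these data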
# FLuc act counter: FLuc activators, initial screening, artefact control for FLuc-dependent activation tests, biochemical, ATPlite luminescence. Luciferin 4-monooxygenase (Photinus pyralis), P08659. ATPlite luciferase biochemical, 10 min; 0 = ATP-free wells, 1 = DMSO control. activation factor at 10 µM. 200,000 tested, under 10 active;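 active = luciferase activation factor, scaled between plate controls, of at least 2 with compound at 10 µM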
# Target sequence (P08659 whole entry, looked up): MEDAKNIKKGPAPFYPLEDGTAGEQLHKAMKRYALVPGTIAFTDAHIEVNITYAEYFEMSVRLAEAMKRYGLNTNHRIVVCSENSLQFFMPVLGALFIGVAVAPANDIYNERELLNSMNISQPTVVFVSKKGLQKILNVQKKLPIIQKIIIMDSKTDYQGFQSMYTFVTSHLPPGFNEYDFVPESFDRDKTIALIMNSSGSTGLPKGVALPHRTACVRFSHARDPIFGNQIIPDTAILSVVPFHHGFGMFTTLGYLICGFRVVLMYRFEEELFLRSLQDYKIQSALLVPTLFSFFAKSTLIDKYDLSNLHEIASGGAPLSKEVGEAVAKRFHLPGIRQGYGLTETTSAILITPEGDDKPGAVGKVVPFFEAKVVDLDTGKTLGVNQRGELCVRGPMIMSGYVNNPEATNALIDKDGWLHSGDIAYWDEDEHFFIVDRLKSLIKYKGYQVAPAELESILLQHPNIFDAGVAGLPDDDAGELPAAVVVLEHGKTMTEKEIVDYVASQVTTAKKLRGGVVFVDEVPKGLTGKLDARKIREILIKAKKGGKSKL
#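 Material: luciferase plus luciferin reagent, cell-free. Medium: PBS buffer for ATP. Also added: ATP substrate, dispensed from a 10.24 µM working solution in PBS. Doses: test compounds dosed from 2 mM stocks in 100% DMSO. Incubation: 10 min post-reagent at room temperature. Technique: light output (luminescence). Read-out basis: luminescence gain marking luciferase activators.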
# FLuc inh counter: firefly luciferase enzyme inhibitors, primary screen, artefact control for luciferase-based inhibitor screens, biochemical, luminescence, ATPLite; Luciferin 4-monooxygenase (Photinus pyralis), P08659; 10 min; inhibition, % at 10 µM; hit rate 1.5% among 200,000; AID 1006, 2008;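 active = inhibition above about 50% when tested at 10 µM, limit read from the data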
# Active calls of the source: *; . = no result shown.
SMILES,NF-kB expr up,STAT1 act,APP 5'UTR act,FLuc act counter,FLuc inh counter
CCOC(=O)c1ccc2nc(Nc3nc4ccc(F)cc4s3)sc2c1,0.77,62,-7,1,0
COc1ccc(C(=O)N/N=C/c2ccc(SC)cc2)cc1,1.2,110,3,0.8,19
Nc1c(C(=O)c2ccc(Br)cc2)oc2ccccc12,1.2,100,14,1,-1
O=C(CCC1CCCCC1)Nc1ccccc1O,6.4*,97,61,0.9,9
Cc1ccc2nc(C)cc(Nc3ccc([N+](=O)[O-])cc3)c2c1,0.99,98,-19,1,-2
CCCc1cc(C(=O)Nc2nccs2)cs1,6.7*,130*,152*,0.4,61*
Cn1c(NC(=O)c2cccnc2)nc2ccccc21,2.2,148*,74,0.8,21
Cc1scc(C(=O)N/N=C/c2ccsc2)c1C,4.6*,140*,69,0.2,84*
COc1ccc(C(=O)Nc2cnc3ccccn3c2=O)cc1,2.4,140*,72,0.9,13
COc1cc(/C=N/NC(=O)c2cccc(S(=O)(=O)N3CCCCC3)c2)cc(Br)c1O,1.3,108,2,1,-5
CN1CCN(Cc2cc(COCc3ccccc3)c3cccnc3c2O)CC1,5.3*,107,-72,1,-1
COc1ccc(NC(=O)Nc2ccc(N(C)C)cc2)cc1,1.6,137*,94,0.8,22
Cc1ccc2cc(C#N)c(SCc3nnc(-c4ccccc4[N+](=O)[O-])o3)nc2c1,4.7*,96,28,1,-2
Cc1ccc(NC(=O)C(=O)NCC2CCCO2)cc1 (stereo unspecified),2.1,137*,42,0.9,10
CC(C)CC(=O)Nc1cc2nn(-c3ccccc3)nc2cc1Cl,2.1,118,.,0.8,19
COc1ccccc1-c1cc(SC)c(C#N)c(=O)o1,1.7,133*,-1,1.1,-6
C=CCNC(=O)/C(C#N)=C/c1ccc2c(c1)OCCO2,1.3,98,17,0.5,50*
O=C(Cc1cn2ccsc2n1)NCc1ccccc1,1.3,93,10,1,-2
CCOc1ccc(NC(=O)Nc2cccs2)cc1,4.5*,123,.,0.2,83*
C/C(=N\OC(=O)NC(C)C)c1sc(-c2ccc(Cl)cc2)nc1C,5.8*,117,39,1,-1
O=C(Nc1ccc2oc(-c3ccc(Cl)c(Cl)c3)nc2c1)c1ncn[nH]1,1.1,114,25,1,-2
CN1/C(=C\C=C(C#N)C#N)C(C)(C)c2ccccc21,1.1,101,-4,1,-1
Cc1cc(-c2ccccc2)oc(=O)c1NC(=O)c1ccccc1,1.3,110,-9,1,-4
CN(C)S(=O)(=O)c1cccc(C(=O)NCCc2ccccc2)c1,2.5,134*,156*,0.7,28
CCn1c(SCC(=O)c2c[nH]c3ccccc23)nc2cc(S(=O)(=O)N3CCOCC3)ccc21,0.94,85,8,1,-3
SMILES,NF-kB expr up,STAT1 act,APP 5'UTR act,FLuc act counter,FLuc inh counter
O=C(O)COc1ccc(/C=C/c2ccc3cccc([N+](=O)[O-])c3n2)cc1,0.89,90,10,0.5,50
CCN1CCN(C(=O)/C=C/c2ccc3c(c2)OCO3)CC1,0.92,106,22,1,1
CC(=O)OC(C)C(=O)NS(=O)(=O)c1ccc(C)cc1 (stereo unspecified),1.1,98,-6,1,0
COCCOC(=O)c1[nH]c2c(c1C)C(=O)C(C(=O)OC)C(C)C2 (stereo unspecified),2.1,117,9,0.5,54*
COc1ccc(NC(=O)C2CCCO2)cc1Cl (stereo unspecified),1.1,98,4,1,-1
CCOc1ccc2c(O)csc2c1,1.2,102,14,1.1,-7
O=C(Nc1ccc2c(c1)OCO2)c1noc2c1CCCCC2,7.7*,142*,178*,0.4,57*
O=C(CSc1ncnc2c1nnn2-c1ccc(F)cc1)NCC1CCCO1 (stereo unspecified),1.1,98,-16,0.8,22
C/C(=N\Nc1nc(N2CCOCC2)nc(N2CCOCC2)n1)c1cccs1,0.72,101,-3,1,-2
Cc1cc(C(=O)NC2=NCCS2)cs1,2.6,126,74,0.7,35
CN(C)c1ccc(N=Cc2ccco2)cc1,0.87,150*,153*,1,2
CNC(=O)c1ccsc1NC(=O)c1ccc(S(=O)(=O)N2CCCc3ccccc32)cc1,0.37,95,5,1,1
